Data from ChEMBL document CHEMBL4354821, “Benzisothiazolinone Derivatives as Potent Allosteric Monoacylglycerol Lipase Inhibitors That Functionally Mimic Sulfenylation of Regulatory Cysteines” (J Med Chem, 2020).
Active and inactive are the calls of the source. The rule behind the calls is not given here.

Columns and labels:
[1] = biological target: T1, Monoglyceride lipase (Rattus norvegicus, UniProt Q8R431); assay: Inhibition of recombinant rat MGL expressed in human HeLa cells using 2-oleoylglycerol as substrate preincubated for 10 mins followed by substrate addition and measured after 10 mins by LC-MS analysis; format: cell-based
T1 sequence (Q8R431 whole entry): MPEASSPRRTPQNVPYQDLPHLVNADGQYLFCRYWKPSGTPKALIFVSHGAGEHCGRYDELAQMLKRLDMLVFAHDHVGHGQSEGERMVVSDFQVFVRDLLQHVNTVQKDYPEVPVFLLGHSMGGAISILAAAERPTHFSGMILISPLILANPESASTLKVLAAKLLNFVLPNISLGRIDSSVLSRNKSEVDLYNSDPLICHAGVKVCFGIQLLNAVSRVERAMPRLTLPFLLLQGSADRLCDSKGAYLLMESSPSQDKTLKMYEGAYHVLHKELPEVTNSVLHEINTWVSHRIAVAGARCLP

[2] = system: N2a; assay: Protection against H2O2-induced toxicity in mouse Neuro2a cells assessed as reduction in LDH release at 1 uM preincubated for 30 mins followed by H2O2 challenge and measured after 24 hrs; format: functional, cell-based
Procedure, shortened: (§1)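 Neuro-2a cells seeded 5×10^3/well, after 24 h pretreated with agents 30 min, then H2O2 300 µM for 24 h; LDH release into medium measured by absorbance with cytotoxicity detection kit; mean ± SEM; t test or one-way ANOVA with Dunnett's.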

[3] = system: N2a; assay: Protection against H2O2-induced toxicity in mouse Neuro2a cells assessed as reduction in LDH release at 1 uM preincubated for 30 mins followed by H2O2 challenge and measured after 24 hrs in presence of CB1 receptor antagonist rimonabant; format: functional, cell-based; procedure, shortened: as §1
[4] = biological target: Monoglyceride lipase (Rattus norvegicus, UniProt Q8R431, C201A); assay: Inhibition of recombinant rat MGL C201A mutant expressed in human HeLa cells using 2-oleoylglycerol as substrate preincubated for 10 mins followed by substrate addition and measured after 10 mins by LC-MS analysis; format: cell-based
Chain of Monoglyceride lipase (Rattus norvegicus, UniProt Q8R431, C201A) (Q8R431 whole entry C201A): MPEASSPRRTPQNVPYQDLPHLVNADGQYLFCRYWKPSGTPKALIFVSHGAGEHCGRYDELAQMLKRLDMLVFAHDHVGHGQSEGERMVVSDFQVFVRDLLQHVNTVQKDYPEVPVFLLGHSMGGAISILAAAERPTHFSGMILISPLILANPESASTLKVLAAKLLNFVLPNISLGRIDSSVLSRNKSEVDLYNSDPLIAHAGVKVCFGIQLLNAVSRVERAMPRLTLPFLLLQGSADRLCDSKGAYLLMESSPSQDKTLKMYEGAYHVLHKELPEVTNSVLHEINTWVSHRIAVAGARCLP

[5] = biological target: Monoglyceride lipase (Rattus norvegicus, UniProt Q8R431, C208A); assay: Inhibition of recombinant rat MGL C208A mutant expressed in human HeLa cells using 2-oleoylglycerol as substrate preincubated for 10 mins followed by substrate addition and measured after 10 mins by LC-MS analysis; format: cell-based
Chain of Monoglyceride lipase (Rattus norvegicus, UniProt Q8R431, C208A) (Q8R431 whole entry C208A): as the sequence (Q8R431 whole entry C201A) above, with A201C, C208A counted along it

[6] = biological target: Monoglyceride lipase (Rattus norvegicus, UniProt Q8R431, C201A/C208A); assay: Inhibition of recombinant rat MGL C201A/C208A mutant expressed in human HeLa cells using 2-oleoylglycerol as substrate preincubated for 10 mins followed by substrate addition and measured after 10 mins by LC-MS analysis
Chain of Monoglyceride lipase (Rattus norvegicus, UniProt Q8R431, C201A/C208A) (Q8R431 whole entry C201A/C208A): as the sequence (Q8R431 whole entry C201A) above, with C208A counted along it

[7] = Drug metabolism in pH 7.4 phosphate buffered saline assessed as N-(2-phenylethyl)-2-[[2-(2-phenylethylcarbamoyl)phenyl]disulfanyl]benzamide formation at 100 uM measured after 60 mins in presence of N-(2-phenylethyl)-2-sulfanyl-benzamide by HR-MS analysis
Procedure, shortened: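 Compound 100 μM final (from 10 mM DMSO stock, 1% DMSO) with GSH 200 μM final in 10 mM PBS pH 7.4 at 37 °C; species quantified at t = 60 min by LC/UV (210/254 nm) and HR-MS (Orbitrap, ESI); mean ± SEM, n = 3-4.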

[8] = Glutathione reactivity in pH 7.4 phosphate buffered saline assessed as GSH-adduct formation by measuring GSH level at 100 uM measured after 60 mins by HR-MS analysis; format: ADME; settings: buffer, pH 7.4, 1 h
Procedure, shortened: (§2)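 BTZ 100 µM final (from 10 mM DMSO stock, 1% DMSO final) with GSH 200 µM final in 10 mM PBS pH 7.4 at 37.0 °C; sampled at 60 min (steady state). GSH, GSSG and BTZ quantified by LC/UV (210 nm for GSH/GSSG, 254 nm for BTZ) against PBS standard curves; products identified by HR-MS (Orbitrap). Mean ± SEM, n = 3-4.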

[9] = Glutathione reactivity in pH 7.4 phosphate buffered saline assessed as GSH-adduct formation by measuring oxidized GSH level at 100 uM measured after 60 mins by HR-MS analysis; format: ADME; settings: buffer, pH 7.4, 1 h; procedure, shortened: as §2
[10] = Glutathione reactivity in pH 7.4 phosphate buffered saline assessed as GSH-adduct formation by measuring parent compound level at 100 uM measured after 60 mins by HR-MS analysis; format: ADME; settings: buffer, pH 7.4, 1 h, BLD = below limit of detection; procedure, shortened: as §2
[11] = Tmax in C57BL6 mouse plasma at 10 mg/kg, ip by LC-MS/MS analysis; format: ADME, organism-based
Procedure, shortened: (§3)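 Adult male C57/BL6 mice, n=4 per group, single 10 mg/kg i.p. dose, saline vehicle. Plasma and brain collected at set times after injection. Brains homogenized in acetonitrile with 0.1% formic acid and passed through lipid-removal cartridges. Compound quantified by LC-MS/MS on C18 with formic acid water/methanol step gradient; LOQ 0.1 ng/mL, linear 0.1-100.0 ng/mL.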

[12] = Tmax in C57BL6 mouse brain at 10 mg/kg, ip by LC-MS/MS analysis; format: ADME, organism-based; procedure, shortened: as §3
[13] = Ratio of drug level in brain to plasma of C57BL6 mouse at 10 mg/kg, ip by LC-MS/MS analysis; format: ADME, organism-based; procedure, shortened: as §3
[14] = system: Mus musculus; assay: In vivo inhibition of MGL in C57BL6 mouse assessed as increase in 2-AG level at 10 mg/kg, ip measured after 2 hrs by LC-MS/MS analysis; format: functional, organism-based
Procedure, shortened: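 Adult male C57/BL6 mice, n=4 per group, single 10 mg/kg i.p. dose, saline vehicle; brains collected 2 h post-injection; lipids extracted from homogenate and 2-AG measured by LC-MS (triple quadrupole, ESI positive, isocratic C18); two-tailed t test or ANOVA with Dunnett's.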

SMILES	IC50 [1] [nM]	further results
O=c1c2ccc(O)cc2sn1CCc1ccccc1	2550	
O=C(Oc1ccc([N+](=O)[O-])cc1)N1CCC(C(O)(c2ccc3c(c2)OCO3)c2ccc3c(c2)OCO3)CC1		Activity [2]: Active; Activity [3]: inactive
Cn1sc2ccccc2c1=O	59.5	
O=c1c2ccccc2sn1CCc1ccc2ccccc2c1	54.2	
O=c1c2ccc([N+](=O)[O-])cc2sn1CCc1ccccc1	238	
O=c1c2ccccc2sn1NCc1ccc(-c2ccccc2)cc1	322	
O=c1c2ccccc2sn1CCCCCCN1CCCCC1	195	
O=c1[nH]sc2ccccc12	306	
COc1ccc2sn(CCc3ccccc3)c(=O)c2c1	568	
O=C(O)c1ccc(CNn2sc3ccccc3c2=O)cc1	278	
O=c1c2ccccc2sn1C1CCCCC1	55.5	
CN(Cc1ccccc1)n1sc2ccccc2c1=O	189	
O=c1ccsn1CCc1ccccc1	759	
O=c1c2ccccc2sn1NCc1ccccc1	19.5	IC50 [4]: 54.4 nM; IC50 [5]: 44.9 nM; IC50 [6]: 782 nM
Cc1cccc2c(=O)n(CCc3ccccc3)sc12	13100	
O=c1c2cc([N+](=O)[O-])ccc2sn1CCc1ccccc1	163	
O=c1c2ccccc2sn1NCCCCCNn1sc2ccccc2c1=O	11.5	IC50 [4]: 230 nM; IC50 [5]: 220 nM; IC50 [6]: 1460 nM
O=c1c2ccccc2sn1CCc1ccccc1		Drug metabolism [7]: Metabolite detected; Activity [8]: 73.4 µM; Activity [9]: 61.8%; Activity [10]: Bld; Activity [2]: Active; Activity [3]: inactive; Tmax [11]: 15 min; Tmax [12]: 15 min; BPR [13]: 4.5%; inhibition [14]: Active
O=c1c2cc(O)ccc2sn1CCc1ccccc1	135	
COc1ccc2c(=O)n(CCc3ccccc3)sc2c1	512	
O=c1c2ccccc2sn1NCCCCCCNn1sc2ccccc2c1=O	16.8	IC50 [4]: 114 nM; IC50 [5]: 82.7 nM; IC50 [6]: 2080 nM
COC(=O)c1ccc(CNn2sc3ccccc3c2=O)cc1	93.9	
O=c1c2ccccc2sn1CCc1cccc2ccccc12	21.8	
